Autophagy HCS: modulators of autophagy; AID 463193; calls only at 10 µM (by protocol); 190,000 tested, 0.98% active; MEF GFP-LC3 puncta imaging; test concentration mostly 10 µM;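 active = percentage of spot-positive cells more than 3 SD above its plate mean, without a fluorescence outlier flag or 80% toxicity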;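 also: spot-positive cell cutoff set from DMSO-treated cells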
HCT116 PTEN-null: growth suppressors of cells with PTEN tumor suppressor deletion; viability, % at 10 µM; HCT116 PTEN-null viability, CellTiter-Glo, 60 h; stronger effect = lower value; AID 827; 140,000 tested, 1.2% active;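 active = viability at or below a set limit, 4 SD under the median of all tested compounds, cut at about 3.7% in these data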;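 also: PTEN knockout HCT116 line with beta catenin targeted HCT116 as companion control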
L major viab: reduces viability of Leishmania major promastigotes. inhibition, % at 10 µM. AID 1063. resazurin fluorescence viability. 200,000 tested, 9% active; in the data active = inhibition above about 50%;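 also: promastigotes grown with compound for 44 hours at 28 °C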
Dynein cargo inh: dynein cargo transport inhibition. z-score, hits read low. 3617.4 mouse cells, GR-EGFP nuclear translocation imaging; test concentration mostly 20 µM; stimulated with dexamethasone, 1 µM; stronger effect = lower value. 220,000 tested, 0.47% active;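 active = plate z-score of nuclear minus cytoplasmic receptor signal below a set negative limit, without overly bright fluorescence or cell loss, cut at about -3.5 in these data, passing the limit was not always enough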;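 also: z-score of nuclear minus cytoplasmic ring GR-EGFP intensity difference per well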
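Also added: dexamethasone, 1.0 µM final. Medium: tet-free, stripped-serum medium. Detection: fixed, Hoechst-stained cells imaged at 10x for EGFP. Read-out: nuclear-to-cytoplasmic GR-EGFP distribution per well. Times: induction 48 h, compound 1 h, agonist 30 min.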
HCT116 bCat-KO: beta-catenin-lacking colon tumor cell growth suppression; HCT116 beta-catenin knockout viability, CellTiter-Glo, 60 h; stronger effect = lower value; viability, % at 10 µM; 140,000 tested, 1.5% active;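 active = viability at or under a set limit, the compound median less 4 SD, cut at about 6% in these data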;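 also: 0% = Hyamine 1622 control at 20 µM and 100% = untreated cell control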
Numbers without * were called inactive; i = inactive; u = inconclusive; x = no result shown; + = active, no number. Rows were chosen to be rich in hits. Some 9.2% of all compounds tested hit in one or more screens of this group.

SMILES	Autophagy HCS	HCT116 PTEN-null	L major viab	Dynein cargo inh	HCT116 bCat-KO
CCOC(=O)COc1ccc2nsnc2c1Cl	i	96	-6	-0.28	82
CCN(CC)S(=O)(=O)c1ccc(N2CCCC2)c(NC(=O)Cc2ccc(OC)cc2)c1	i	x	-2	-1.1	x
O=c1[nH][nH]c(-c2ccccc2O)c1C(C[N+](=O)[O-])c1ccc(Br)cc1 (stereo not drawn)	i	1.6*	100*	-2.3	4.2*
Cc1ccccc1-c1nn(-c2ccc(F)cc2F)cc1CNCCCN(C)C	i	x	100*	0.19	x
Cc1cc(C(=O)CSc2n[nH]c(-c3ccccc3F)n2)c(C)n1Cc1cccs1	i	94	83*	-0.65	83
C/C(=N\NC(=O)Nc1ccccc1)c1ccc2ccccc2c1	i	101	-1	0.23	100
COc1ccccc1CN1C[C@@H]2C[C@@H](c3ccc4nsnc4c3)N3CCC[C@@]23C1=O	i	x	67*	-1.5	x
Cc1cccc(Nc2nc(N)nc(CN3CCN(c4ccccc4F)CC3)n2)c1	i	x	18	-0.81	x
CCN1CCN(CCCOc2ccc(-c3ccccc3)cc2)CC1	+	2.0*	98*	7.7	1.8*
CNC(=O)NC(=O)C(C)Oc1ccccc1F (stereo not drawn)	i	x	1	-0.42	x
CCC1=NN(C(=O)Cc2ccc([N+](=O)[O-])cc2)C(O)(C(C)(C)C)C1 (stereo not drawn)	+	x	6	0.072	x
CCOC(=O)C1CCCN(C2CCN(Cc3nc(-c4ccccc4)no3)CC2)C1 (stereo not drawn)	i	x	73*	-0.33	x
CCc1cc2c(N=Nc3c(O)[nH]c4ccccc34)ncnc2s1	+	100	1	-0.55	89
O=C(CSc1ccc(Cl)cc1)NCC1CCCO1 (stereo not drawn)	i	100	-1	0.54	101
N#Cc1ccc(/C=N/NC(=O)CCc2ccc(S(=O)(=O)N3CCOCC3)cc2)cc1	i	89	-2	-0.4	90
CCN1CC=C2C(C#N)=C(N)C(C#N)(C#N)C(c3cc(Cl)ccc3Cl)C2C1 (stereo not drawn)	u	73	65*	-3.1	89
O=C(c1n[nH]c2ccccc12)N1CCN(S(=O)(=O)c2ccc3ccccc3c2)CC1	i	68	55*	3.2	86
COc1ccc(OC)c(/C=C2\SC(=S)N(Cc3cccnc3)C2=O)c1	i	16	82*	1.3	9
COC(=O)C/C=C/[C@@H](C)[C@@H](/C=N/OCC[C@@H]1C=C[C@H](OC(C)=O)[C@@H](COC(C)=O)O1)NS(=O)(=O)c1ccc(C)cc1	+	101	1	-0.48	98
COc1ccc(NC(=O)CSc2nnc(CNC(=O)COc3ccc(Cl)cc3)o2)cc1	i	x	3	0.74	x
CCC(C)[C@H](N)c1nnc(SCC(=O)c2ccc(Cl)cc2)o1 (stereo partly drawn)	i	116	90*	0.27	101
COc1ccc(OC)c(S(=O)(=O)N2CCC(C(=O)Nc3ccccc3)CC2)c1	i	x	6	1.4	x
Nc1c(N2CCOCC2)cc(Cl)c2nonc12	i	86	0	3.3	102
COc1ccc(C(=O)N2CCC(n3nnc4cc(F)ccc43)CC2)cc1OC	+	x	10	-0.44	x
O=C(O)c1ccc(N/N=C/c2cn(Cc3ccc(F)cc3)c3ccccc23)cc1	x	x	x	-0.95	x
SMILES	Autophagy HCS	HCT116 PTEN-null	L major viab	Dynein cargo inh	HCT116 bCat-KO
CC(Sc1nnc(-c2cccs2)n1-c1ccccc1)C(=O)NCc1ccc2c(c1)OCO2 (stereo not drawn)	i	94	91*	-0.66	95
CCN(CC)c1cc(C)c2cc(NC(=O)c3ccccc3OC)ccc2n1	i	x	43	-0.31	x
Nc1c(Cl)ncnc1N/N=C/c1ccccn1	i	3.4*	100*	0.97	2.5*
CSc1ccccc1NC(=O)Nc1cccc(Cl)c1	i	71	17	0.58	74
COc1ccc2c(CC(=O)Nc3ccc(OC)nc3)coc2c1	+	x	-5	-1	x
COc1ccc(NC(=O)N2CCCCC2c2cccnc2)cc1 (stereo not drawn)	i	97	85*	-0.15	96
O=C(NNc1ccccc1)C(=O)N1CCCCC1	i	103	67*	-0.52	97
COc1ccc(C2c3c(oc4ccc(Cl)cc4c3=O)C(=O)N2CCN2CCOCC2)cc1 (stereo not drawn)	x	x	x	-0.56	x
Cc1cc(C(=O)N/N=C/c2cc(Br)cc(Br)c2OC(=O)c2ccccc2)n[nH]1	i	8	81*	-0.27	5.1*
